# Experiments:
# D. rerio (zebrafish) = test: Somite formation in zebrafish embryos; assay type: in vivo; conditions: embryos soaked in 40 μM IMR-1
# Method in brief: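 Zebrafish embryos were exposed to test compound at 8 hpf and examined at 13 hpf in coronal view for somites. Controls were untreated, DMSO vehicle, and 100 pg human Notch1 intracellular domain mRNA-injected embryos. The percentage of embryos with somites was scored and compared by Fisher's exact test.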
# [1] = test system: HES1 promoter occupancy in OE33 and 786-0 cells; test: ChIP assay on the HES1 promoter; assay type: cell-based, human; conditions: DAPT 15 μM, IMR-1 25 μM
# Method in brief: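 OE33 and 786-0 cells were exposed to DAPT, test compound or DMSO vehicle. Chromatin immunoprecipitation used the indicated antibodies against NTC components, and HES1 promoter occupancy was assessed.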
# [2] = test system: Notch-independent cell lines (refractory to DAPT); test: Colony formation assay, Notch-independent cell lines; assay type: cell-based, human; conditions: cells refractory to DAPT
# [3] = test system: OE19 human esophageal adenocarcinoma cells; test: OE19 xenograft model in nude mouse; assay type: in vivo; conditions: 15 mg/kg
# Method in brief: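 Nude mice received 5 × 10^6 OE19 cells in the flank, and tumors developed over 4 weeks. Mice were treated with test compound at 15 mg/kg or DMSO control. Tumor establishment and body weight were monitored through treatment.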
# NICD R2071A = NICD R2071A (Homo sapiens, UniProt P46531, R2070A); test: Surface plasmon resonance, binding to mutated NICD; conditions: SPR
# Chain of NICD R2071A (P46531 1754-2555 R2070A): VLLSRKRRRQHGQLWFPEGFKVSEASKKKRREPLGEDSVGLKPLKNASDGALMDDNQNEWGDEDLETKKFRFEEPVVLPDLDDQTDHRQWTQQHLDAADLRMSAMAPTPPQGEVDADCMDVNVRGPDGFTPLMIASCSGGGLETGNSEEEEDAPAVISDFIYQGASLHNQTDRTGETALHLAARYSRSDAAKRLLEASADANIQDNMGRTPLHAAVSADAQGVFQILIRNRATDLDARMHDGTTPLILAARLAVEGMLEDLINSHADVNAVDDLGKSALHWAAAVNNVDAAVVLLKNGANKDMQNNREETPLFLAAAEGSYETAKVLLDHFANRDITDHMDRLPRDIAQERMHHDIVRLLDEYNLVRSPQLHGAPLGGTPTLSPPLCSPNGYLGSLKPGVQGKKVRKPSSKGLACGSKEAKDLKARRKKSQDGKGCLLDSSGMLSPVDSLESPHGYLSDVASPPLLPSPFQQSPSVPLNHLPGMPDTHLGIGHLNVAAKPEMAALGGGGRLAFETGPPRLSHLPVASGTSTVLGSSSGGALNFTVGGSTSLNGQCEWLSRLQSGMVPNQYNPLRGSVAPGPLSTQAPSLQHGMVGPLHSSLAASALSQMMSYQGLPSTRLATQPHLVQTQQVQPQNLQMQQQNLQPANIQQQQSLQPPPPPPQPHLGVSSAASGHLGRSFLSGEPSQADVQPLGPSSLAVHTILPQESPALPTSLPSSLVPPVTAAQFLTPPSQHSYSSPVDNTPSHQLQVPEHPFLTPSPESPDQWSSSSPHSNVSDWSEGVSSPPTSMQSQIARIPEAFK
# Method in brief: (§1)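 NICD (wild type or point mutant) was amine-coupled to a CM5 chip. Runs were on a Biacore T200 at 25 °C in 10 mM PBS pH 7.5 with 5% DMSO as running buffer. Signals were corrected against a DMSO control. Dissociation was followed under buffer flow. KD came from equilibrium response (Req) versus test compound concentration, fitted to a 1:1 binding model.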
# NICD R2105A = NICD R2105A (Homo sapiens, UniProt P46531, R2104A); test: Surface plasmon resonance, binding to mutated NICD; conditions: SPR, R2105 substituted by alanine
# Chain of NICD R2105A (P46531 1754-2555 R2104A): as the sequence (P46531 1754-2555 R2070A) above, with A317R, R351A counted along it
# Method in brief: as §1
# Notch1 (NICD) = Notch1 (NICD) (Homo sapiens, UniProt P46531); test: Surface plasmon resonance, binding to NICD; conditions: for mode of binding to Notch1: SPR sensorgrams, dissociation to baseline; for Kd: SPR, equilibrium approach, 1:1 binding model, wild type NICD
# Chain of Notch1 (NICD) (P46531 1754-2555 limits assumed): as the sequence (P46531 1754-2555 R2070A) above, with A317R counted along it
# Method in brief: as §1
# [4] = target: Notch ternary complex (CSL, Notch1, Maml1 on DNA) (Homo sapiens, UniProt P46531); test: in vitro Notch ternary complex; assay type: biochemical; conditions: for IC50: in vitro NTC assay, dose-response
# Chain of Notch ternary complex (CSL, Notch1, Maml1 on DNA) (P46531 1754-2555 limits assumed): as the sequence (P46531 1754-2555 R2070A) above, with A317R counted along it
# Chain of Notch ternary complex (CSL, Notch1, Maml1 on DNA) (Q06330 whole entry partner): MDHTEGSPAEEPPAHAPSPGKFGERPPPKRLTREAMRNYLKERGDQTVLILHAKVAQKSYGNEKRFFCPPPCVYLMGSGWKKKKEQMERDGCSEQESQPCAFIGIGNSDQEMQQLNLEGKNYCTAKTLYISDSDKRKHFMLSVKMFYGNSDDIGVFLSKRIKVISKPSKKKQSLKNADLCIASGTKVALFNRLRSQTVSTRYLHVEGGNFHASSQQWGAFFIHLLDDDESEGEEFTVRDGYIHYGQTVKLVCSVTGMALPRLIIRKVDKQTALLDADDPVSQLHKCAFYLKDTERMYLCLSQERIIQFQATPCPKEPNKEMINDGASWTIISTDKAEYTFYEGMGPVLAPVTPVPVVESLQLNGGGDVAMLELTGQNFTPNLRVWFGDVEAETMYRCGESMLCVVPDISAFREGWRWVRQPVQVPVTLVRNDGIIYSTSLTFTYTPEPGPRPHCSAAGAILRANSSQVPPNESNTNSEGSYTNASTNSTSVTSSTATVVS
# NICD R2061A = NICD R2061A (Homo sapiens, UniProt P46531, R2060A); test: Surface plasmon resonance, binding to mutated NICD; conditions: SPR
# Chain of NICD R2061A (P46531 1754-2555 R2060A): as the sequence (P46531 1754-2555 R2070A) above, with R307A, A317R counted along it
# Method in brief: as §1
# [5] = test system: patient-derived esophageal adenocarcinoma xenograft (EAC29 and EAC47); test: Patient-derived esophageal adenocarcinoma xenograft; assay type: in vivo
# Method in brief: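 Patient-derived esophageal adenocarcinoma tumors were grown in NSG mice to 200 mm3 before treatment began. Mice then received daily i.p. doses of test compound (15 mg/kg), comparator inhibitor (20 mg/kg) or DMSO vehicle. After 24 days, tumors were harvested. Notch target gene transcription was measured by RT-qPCR (TaqMan) and normalized to TBP and HPRT.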
# [6] = test system: NICD in OE33 and 786-0 cells; test: Western analysis of NICD levels; assay type: cell-based, human; conditions: Western analysis of lysates from ChIP assay cells
# Method in brief: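 Lysates came from the same treated OE33 and 786-0 cells used for ChIP (DAPT 15 μM, test compound 25 μM, or DMSO). Western blots were probed with anti-Notch1, anti-cleaved Notch1 (Val1744) and anti-GAPDH antibodies.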
# [7] = Plasma pharmacokinetic profile in mice; assay type: in vivo, male C57 BL/6 mice; conditions: for signal in plasma: after IMR-1 i.v. 2 mg/kg and i.p. 100 mg/kg, any time point
# Method in brief: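 Male C57BL/6 mice received a single test compound dose, either 2 mg/kg i.v. or 100 mg/kg i.p. Plasma was analysed by mass spectrometry (m/z) for parent and acid metabolite. Metabolite PK parameters (Tmax, T1/2, CL, Vss) were calculated on the parent dose. Clearance was referenced to 90 mL/min/kg liver blood flow, and Vss to 0.7 L/kg total body water.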
# NICD R2096A = NICD R2096A (Homo sapiens, UniProt P46531, R2095A); test: Surface plasmon resonance, binding to mutated NICD; conditions: SPR, R2096 substituted by alanine
# Chain of NICD R2096A (P46531 1754-2555 R2095A): as the sequence (P46531 1754-2555 R2070A) above, with A317R, R342A counted along it
# Method in brief: as §1
# [8] = test system: Notch target genes (Hes-1, Hey-L) in OE33 and 786-0 cells; test: RT-qPCR analysis of Notch target genes; assay type: cell-based, human
# Method in brief: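 OE33 and 786-0 cells were treated, then Hes-1 and Hey-L were measured by reverse transcription and TaqMan qPCR. Values were normalized to TBP and HPRT and expressed relative to vehicle (DMSO) control set to 1.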
# [9] = IMR-1A after IMR-1 i.p. 100 mg/kg, mice plasma
molecule,measurement,setting,value
IMR-1,embryos with disruption of somite formation,D. rerio (zebrafish),69.7%
same,occupancy of Maml1 on the HES1 promoter,[1],decreased the occupancy
same,occupancy of Notch1 on the HES1 promoter,[1],did not affect the occupancy
same,colony formation,[2],equally resistant
same,adverse effects,[3],no observable adverse effects
same,tumor establishment,"[3]; nude mouse, OE19 cells, 4 weeks",readily blocks tumor establishment
same,body weight,[3]; throughout the treatment course,remained constant
same,Kd,NICD R2071A; NICD R2071A,38.7 µM
same,decrease in affinity relative to wild type NICD,NICD R2071A; R2071 replaced with alanine,approximately 5 fold
same,effect of mutation on affinity,NICD R2105A,No effect
same,mode of binding to Notch1,Notch1 (NICD),"non-covalent, reversible binding"
same,Kd,Notch1 (NICD),11 ± 3 µM
same,IC50,[4],26 µM
same,Kd,NICD R2061A; NICD R2061A,35.6 µM
same,decrease in affinity relative to wild type NICD,NICD R2061A; R2061 replaced with alanine,approximately 5 fold
same,"expression level of Notch target genes (Hes1, HeyL, Notch3) in excised tumors","[5]; after 24 days of treatment, both PDX models",dramatically reduced
same,weight loss or visible signs of adverse effects,[5]; daily i.p. 15 mg/kg,without any significant weight loss or other visible signs of adverse effects
same,PDX tumor growth,"[5]; daily i.p., IMR-1 15 mg/kg or DAPT 20 mg/kg, 24 days, vs DMSO",significantly abrogated growth
same,general toxicity upon in vivo treatment,"[5]; in vivo treatment, summary statement",no general toxicity was observed
same,levels of NICD in cells,[6],does not change
same,signal in plasma,[7],no signal was detected
same,clinical signs,"[7]; single i.v. 2 mg/kg and i.p. 100 mg/kg, through last sample withdrawal",did not induce any clinical signs
same,effect of mutation on affinity,NICD R2096A,No effect
same,Notch target gene transcription,"[8]; Hes-1, Hey-L, OE33 and 786-0",dose-dependent decrease
same,transcription of the housekeeping gene HPRT,[8]; treated cells,unaltered
COc1cc(/C=C2/SC(=S)NC2=O)ccc1OCC(=O)O [IMR-1A],mode of binding to Notch1,Notch1 (NICD),"non-covalent, reversible binding"
same,Kd,Notch1 (NICD),2.9 ± 0.6 µM
same,increase in potency with respect to IMR-1,[4]; in vitro NTC assay IC50,50 fold
same,IC50,[4],0.5 µM
same,T1/2,[7]; [9],6.16 h
same,Tmax,[7]; [9],0.50 h
same,Vss relative to normal volume of total body water (0.7 L/kg),[7]; IMR-1A after IMR-1 i.v. 2 mg/kg,~ 4 fold
same,T1/2,"[7]; IMR-1A after IMR-1 i.v. 2 mg/kg, mice plasma",2.22 h
same,CL,"[7]; IMR-1A after IMR-1 i.v. 2 mg/kg, mice plasma, 2 mg/kg",7 mL/min/kg
same,time up to which plasma concentrations were quantifiable,[7]; after IMR-1 i.p. 100 mg/kg,up to 24 h
same,signal in plasma,[7],present
"C[C@H](NC(=O)Cc1cc(F)cc(F)c1)C(=O)N[C@H](C(=O)OC(C)(C)C)c1ccccc1 [DAPT, reference compound]",occupancy of Maml1 on the HES1 promoter,[1],decreased the occupancy
same,occupancy of Notch1 on the HES1 promoter,[1],decreased the occupancy
same,colony formation,[2],refractory
